HNF4A DNA FP: change in binding of human HNF4A to DNA, primary screen, biochemical, fluorescence polarization, FITC-DNA | Hepatocyte nuclear factor 4-alpha (Homo sapiens), P41235 | 1 h | activity change, % at 10 µM | actives 0.3% (n = 360,000) | AID 1224865, 2016; in the data active = activity change above about 30%, passing the limit was not always enough
TPT1 inhibitor: Candida albicans TPT1 enzyme inhibitors, primary screen, biochemical, fluorescence polarization; actives 0.81% (n = 300,000); recombinant caTPT1, FP RNA substrate dephosphorylation; inhibition, % at 5 µM; tRNA 2'-phosphotransferase TPT1 (Candida albicans SC5314);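 active = inhibition above the mean of all tested compounds plus 3 SD, set per screening campaign, cut at about 24% in these data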
Neddylation inh: inhibitors of cullin neddylation, primary screen, biochemical, TR-FRET, uHTS, NAE and Ubc12 | NEDD8-conjugating enzyme Ubc12 (Homo sapiens) + NEDD8-activating enzyme E1 regulatory … | inhibition, % at 25 µM | actives 0.58% (n = 360,000) | AID 651699, 2012; in the data active = inhibition above about 36%
CSN deneddyl inh: inhibitors of CSN-mediated cullin deneddylation, primary screen, biochemical, fluorescence polarization, uHTS | COP9 signalosome complex subunit 5 (Homo sapiens), Q92905 | Purified CSN, SCF-Nedd8-OG deneddylation | inhibition, % at 12.5 µM | actives 0.38% (n = 360,000) | AID 651999, 2013;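 active = pattern-corrected inhibition above about 35%, with an unprinted fluorescence ratio check between 0.5 and 1.5, limit read from the data, passing the limit was not always enough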
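Schedule: reaction 90 min, room temperature / Assay system: HEK293T-derived human Csn5 enzyme / Input: Csn5 at 0.24 nM final / Measure: inhibition of Csn5 cleavage, % / Control set: substrate-only high control, full reaction low control / Technique: fluorescence polarization of the substrate / Buffer or medium: Tris/NaCl/DTT buffer, pH 7.5 / Reagent: SCFSkp2-Nedd8OG substrate at 10 nM final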
Rpn11 block: Rpn11 (PSMD14) deubiquitinase inhibitors, primary screen, biochemical, fluorescence polarization, uHTS; human 26S proteasome, Ub4-pepOG fluorescence polarization; 20S core pre-blocked with epoxomicin; actives 0.59% (n = 360,000); AID 588493, 2011; inhibition, % at 20 µM;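 active = inhibition at 20 µM, scaled to each plate's controls, above about 33%, limit read from the data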
Target sequence (O00487 whole entry, looked up): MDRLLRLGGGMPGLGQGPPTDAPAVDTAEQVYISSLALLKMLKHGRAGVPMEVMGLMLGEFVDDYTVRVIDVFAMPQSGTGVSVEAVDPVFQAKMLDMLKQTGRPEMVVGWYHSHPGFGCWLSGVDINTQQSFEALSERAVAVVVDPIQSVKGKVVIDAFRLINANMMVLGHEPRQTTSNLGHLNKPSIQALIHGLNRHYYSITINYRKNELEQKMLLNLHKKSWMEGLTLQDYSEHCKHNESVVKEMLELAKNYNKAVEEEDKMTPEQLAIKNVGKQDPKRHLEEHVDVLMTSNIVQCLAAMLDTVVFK
Rin1-Abl PPI inh: inhibitors of Rin1-Abl protein binding, primary screen, biochemical, TR-FRET. actives 0.4% (n = 360,000). inhibition, % at 7.35 µM. Tyrosine-protein kinase ABL1 (Homo sapiens) + Ras and Rab interactor 1 (Homo sapiens), …. AID 588664, 2011; in the data active = inhibition above about 5%, passing the limit was not always enough
HNF4A confirm: change in HNF4A binding to DNA, retest, confirmation, biochemical, fluorescence polarization, FITC-DNA | shares compounds with HNF4A DNA FP | 1 h | activity change, % at 12.5 µM | actives 99% (n = 210) | AID 1224897, 2016; call rule not given here
A number is an active result; - = inactive; . = no result given; + = active, no number. An excerpt weighted towards active compounds, which were near 2.4% of everything screened.

SMILES | HNF4A DNA FP | TPT1 inhibitor | Neddylation inh | CSN deneddyl inh | Rpn11 block | Rin1-Abl PPI inh | HNF4A confirm
CC(=O)c1cccc(-c2ccnc3c2CC(C(=O)NCc2ccco2)O3)c1 (stereo not drawn) | - | . | - | - | - | - | .
CCc1noc(N)c1C(=O)Nc1ccc(Cl)cc1 | - | - | - | - | - | - | .
NC(=O)CC(NC(=O)Cc1ccc(Br)cc1)c1ccc(NC2CCCC2)c([N+](=O)[O-])c1 (stereo not drawn) | 50 | - | - | - | . | - | 49
CC(=O)c1ccc(NC(=O)c2ccc(NC(=O)c3ccco3)cc2)cc1 | 86 | - | - | - | + | - | 111
COc1ccc2cc(C(c3nnnn3CCc3ccccc3)N3CCC(O)CC3)c(=O)[nH]c2c1 (stereo not drawn) | 55 | - | - | - | . | - | 51
CC(=O)Oc1ccc(C(=O)Cc2ccc3ccccc3n2)c(O)c1C | 38 | - | - | - | . | - | 50
Cn1nc(C(=O)Nc2nc(-c3ccc(F)cc3)cs2)ccc1=O | - | - | - | - | - | - | .
CCOC(=O)c1c(C)c(C)n2c1NC(=O)C2 | 57 | . | - | - | . | - | 65
COc1ccc(OCCNc2cc(Cl)ccc2[N+](=O)[O-])cc1 | 51 | - | - | 47 | . | - | 67
O=C(O)/C=C/C(=O)NCc1csc2ccccc12 | - | - | - | - | - | - | .
COc1ccc(C2CC(c3ccccc3)=NN2S(=O)(=O)c2ccccc2)cc1 (stereo not drawn) | 77 | - | - | - | - | - | 59
CCCCNc1c(-c2cc3ccccc3o2)nc2nc(C)cc(C)n12 | 45 | . | - | - | . | . | 37
COc1cc(/C=C2\C(=N)N3N=CSC3=NC2=O)cc(Br)c1OC(=O)c1ccco1 | 39 | - | - | - | - | - | 79
CC/C(=N/Nc1ccccc1)c1cnnc(-c2ccccc2)n1 | - | - | - | - | - | - | .
COc1ccc(N2CCN(C(=O)COC(=O)COc3ccc(C#N)cc3)CC2)cc1 | - | - | - | - | - | - | .
COc1ccc(/C=C2\SC(=S)N(CCC(=O)NC3=NCCS3)C2=O)cc1OC | 53 | - | - | - | . | - | 77
N#Cc1ccsc1NC(=O)c1ccc2ncsc2c1 | 69 | . | - | 59 | . | - | 77
Cc1cccc(C(=O)NCC(=O)N2CCCCCCC2)c1 | - | . | - | - | - | - | .
CC1N(C)c2cc(NC(=O)c3ccco3)ccc2C1(C)C (stereo not drawn) | 52 | - | - | - | . | - | 41
COc1ccc(Br)cc1/C=N/N1C(=O)CSC1=S | - | - | - | - | - | - | .
CCOC(=O)c1c(-c2ccc(C)cc2)csc1NC(=O)/C(C#N)=C/c1ccc(O)c(OC)c1 | 55 | . | - | 42 | . | - | 62
Cc1c(-c2ccc(/C=N/NC(=O)C(=O)Nc3ccccc3F)o2)cccc1[N+](=O)[O-] | 79 | - | - | - | . | - | 35
Cc1cc(C)n(C(=O)Cn2nc([N+](=O)[O-])c(Br)c2C)n1 | - | - | - | - | - | - | .
COc1cc(/C=C2/SC(=S)N(C)C2=O)ccc1OC(=O)c1ccco1 | 49 | - | - | - | - | - | 37
O=C(CN1c2cccc3cccc(c23)S1(=O)=O)N1CCN(c2ccc(F)cc2)CC1 | - | . | - | - | - | - | .
CCC(CO)Oc1cc(NC(=O)c2ccc(C)cc2)c2ncn(C(C)C)c2c1 (stereo not drawn) | - | . | - | - | - | - | .
Oc1cccc(/C=N/N2CCCCC2)c1O | - | - | - | - | - | - | .
